Reference: ChEMBL document CHEMBL5303300, “EUbOPEN Chemogenomics Library - Multiplex” (2023)
“And” between values parts separate entries of the source, which are not always exact repeats. Identical values can stand only once.

Legend:
[1] = tested on: HEK-293T; test: Multiplex assay against HEK293T; type: toxicity, cell-based; details: human, number of replicates 2
In short: (§1)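 Tubulin, mitochondrial-mass and membrane-permeability phenotypes are per cents of healthy-nucleus cells. Cells were gated by CellPathfinder machine learning into Hoechst high-intensity objects or normal cells, normal cells into healthy, pyknosed or fragmented nuclei, and pyknosed cells into mitotic or apoptotic. Before that, live cells stained at seeding with Hoechst33342, BioTracker Green Microtubule Cytoskeleton Dye, MitoTracker Red and Annexin V Alexa Fluor 680 were imaged on a CQ1 microscope at 37°C and 5% CO2 after compound addition.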

[2] = tested on: U2OS; test: Multiplex assay against U2OS; type: toxicity, cell-based; details: human, number of replicates 2; in short: as §1
[3] = 24 h, 1 µM, compound concentration 1 uM
[4] = 24 h, 10 µM, compound concentration 10 uM
[5] = 48 h, 1 µM, compound concentration 1 uM
[6] = 48 h, 10 µM, compound concentration 10 uM
[7] = 12 h, 1 µM, compound concentration 1 uM
[8] = 12 h, 10 µM, compound concentration 10 uM

With `CN(C)C/C=C/C(=O)Nc1cccc(S(=O)(=O)N2CCC(NC(=O)c3n[nH]cc3NC(=O)c3c(Cl)cc(Cl)cc3Cl)CC2)c1` the “Population Mitochondria Different-Phenotype (%)” value [1, 3] was 70% and 63%, the “Population Mitotic Cells (%)” value [1, 3] was 19% and 20% and the “Population Normal (%)” value [1, 3] was 86% and 88%. The “Population Pyknosed Nuclei (%)” value [1, 3] was 7% and 10%, the “Population Tubulin-Different-Phenotype (%)” value [1, 3] was 87% and 89% and the “Total Cell Count” value [1, 3] was 336 and 325. The “Population Apoptotic (%)” value [1, 4] was 94% and 91%, the “Population Fragmented Nuclei (%)” value [1, 4] was 2% and 4% and the “Population Healthy Nuclei (%)” value [1, 4] was 64% and 53%. For the same compound, the “Population Hoechst High Intensity Objects (%)” value [1, 4] was 19% and 22%, the “Population Membrane Permeable-Phenotype (%)” value [1, 4] was 3% and 4% and the “Population Mitochondria Different-Phenotype (%)” value [1, 4] was 93% and 90%. For the same compound, the “Population Mitotic Cells (%)” value [1, 4] was 6% and 8%, the “Population Normal (%)” value [1, 4] was 80% and 77% and the “Population Pyknosed Nuclei (%)” value [1, 4] was 32% and 42%. For the same compound, the “Population Tubulin-Different-Phenotype (%)” value [1, 4] was 71% and 67%, the “Total Cell Count” value [1, 4] was 381 and 319 and the “Population Apoptotic (%)” value [1, 5] was 92% and 73%. The “Population Fragmented Nuclei (%)” value [1, 5] was 3% and 2%, the “Population Healthy Nuclei (%)” value [1, 5] was 86% and 82% and the “Population Hoechst High Intensity Objects (%)” value [1, 5] was 20% and 12%. For the same compound, the “Population Membrane Permeable-Phenotype (%)” value [1, 5] was 1%, the “Population Mitochondria Different-Phenotype (%)” value [1, 5] was 75% and 81% and the “Population Normal (%)” value [1, 5] was 79% and 87%. For the same compound, the “Population Pyknosed Nuclei (%)” value [1, 5] was 10% and 15%, the “Population Tubulin-Different-Phenotype (%)” value [1, 5] was 85% and 91% and the “Total Cell Count” value [1, 5] was 328 and 309. For the same compound, the “Population Apoptotic (%)” value [1, 6] was 78% and 71%, the “Population Fragmented Nuclei (%)” value [1, 6] was 6% and the “Population Healthy Nuclei (%)” value [1, 6] was 30% and 25%. The “Population Hoechst High Intensity Objects (%)” value [1, 6] was 14%, the “Population Membrane Permeable-Phenotype (%)” value [1, 6] was 3% and 7% and the “Population Mitochondria Different-Phenotype (%)” value [1, 6] was 90% and 76%. The “Population Mitotic Cells (%)” value [1, 6] was 21% and 28%, the “Population Normal (%)” value [1, 6] was 85% and the “Population Pyknosed Nuclei (%)” value [1, 6] was 62% and 68%. For the same compound, the “Population Tubulin-Different-Phenotype (%)” value [1, 6] was 65% and 78%, the “Total Cell Count” value [1, 6] was 442 and 399 and the “Population Apoptotic (%)” value [2, 7] was 78% and 85%. For the same compound, the “Population Fragmented Nuclei (%)” value [2, 7] was 15% and 10%, the “Population Healthy Nuclei (%)” value [2, 7] was 50% and 56% and the “Population Hoechst High Intensity Objects (%)” value [2, 7] was 0%. The “Population Membrane Permeable-Phenotype (%)” value [2, 7] was 15% and 7%, the “Population Mitotic Cells (%)” value [2, 7] was 21% and 14% and the “Population Normal (%)” value [2, 7] was 100% and 99%. The “Population Pyknosed Nuclei (%)” value [2, 7] was 35% and 33%, the “Population Tubulin-Different-Phenotype (%)” value [2, 7] was 65% and 50% and the “Population Apoptotic (%)” value [2, 8] was 80% and 82%. For the same compound, the “Population Fragmented Nuclei (%)” value [2, 8] was 8% and 13%, the “Population Healthy Nuclei (%)” value [2, 8] was 15% and 11% and the “Population Hoechst High Intensity Objects (%)” value [2, 8] was 0%. For the same compound, the “Population Membrane Permeable-Phenotype (%)” value [2, 8] was 80% and 83%, the “Population Mitochondria Different-Phenotype (%)” value [2, 8] was 45% and 66% and the “Population Mitotic Cells (%)” value [2, 8] was 19% and 17%. For the same compound, the “Population Normal (%)” value [2, 8] was 99% and 100%, the “Population Pyknosed Nuclei (%)” value [2, 8] was 76% and 75% and the “Population Tubulin-Different-Phenotype (%)” value [2, 8] was 100% and 83%. For the same compound, the “Population Apoptotic (%)” value [2, 3] was 65% and 93%, the “Population Fragmented Nuclei (%)” value [2, 3] was 25% and 9% and the “Population Healthy Nuclei (%)” value [2, 3] was 29% and 40%. For the same compound, the “Population Hoechst High Intensity Objects (%)” value [2, 3] was 0%, the “Population Membrane Permeable-Phenotype (%)” value [2, 3] was 6% and 13% and the “Population Mitochondria Different-Phenotype (%)” value [2, 3] was 13% and 20%. For the same compound, the “Population Normal (%)” value [2, 3] was 100%, the “Population Pyknosed Nuclei (%)” value [2, 3] was 45% and 50% and the “Population Tubulin-Different-Phenotype (%)” value [2, 3] was 86% and 59%. The “Population Apoptotic (%)” value [2, 4] was 97%, the “Population Fragmented Nuclei (%)” value [2, 4] was 11% and 9% and the “Population Healthy Nuclei (%)” value [2, 4] was 4% and 3%. The “Population Hoechst High Intensity Objects (%)” value [2, 4] was 0% and 2%, the “Population Membrane Permeable-Phenotype (%)” value [2, 4] was 100% and 83% and the “Population Mitochondria Different-Phenotype (%)” value [2, 4] was 100% and 83%. For the same compound, the “Population Mitotic Cells (%)” value [2, 4] was 2%, the “Population Normal (%)” value [2, 4] was 100% and 97% and the “Population Pyknosed Nuclei (%)” value [2, 4] was 84% and 87%. For the same compound, the “Population Tubulin-Different-Phenotype (%)” value [2, 4] was 100%, the “Population Apoptotic (%)” value [2, 5] was 76% and 97% and the “Population Healthy Nuclei (%)” value [2, 5] was 9% and 17%. The “Population Hoechst High Intensity Objects (%)” value [2, 5] was 4% and 5%, the “Population Normal (%)” value [2, 5] was 95% and 94% and the “Population Pyknosed Nuclei (%)” value [2, 5] was 60% and 74%. For the same compound, the “Population Tubulin-Different-Phenotype (%)” value [2, 5] was 100% and 82%, the “Population Apoptotic (%)” value [2, 6] was 93% and the “Population Fragmented Nuclei (%)” value [2, 6] was 0% and 6%. The “Population Healthy Nuclei (%)” value [2, 6] was 23% and 10%, the “Population Hoechst High Intensity Objects (%)” value [2, 6] was 0% and 1% and the “Population Membrane Permeable-Phenotype (%)” value [2, 6] was 90% and 94%. For the same compound, the “Population Mitochondria Different-Phenotype (%)” value [2, 6] was 90% and 72%, the “Population Mitotic Cells (%)” value [2, 6] was 6% and the “Population Normal (%)” value [2, 6] was 100% and 98%. For the same compound, the “Population Pyknosed Nuclei (%)” value [2, 6] was 76% and 83% and the “Population Tubulin-Different-Phenotype (%)” value [2, 6] was 100% and 88%.
